Screening results from PubChem.
This is one part of a sample in which hits are shown more often than they occur.
XiGFP reactiv: X-chromosome reactivation activator. activation, % at 7.58 µM. 360,000 tested, 0.055% active. XiGFP mouse fibroblasts, % GFP-positive cells imaging, 3 d; cells co-treated with 5-aza-dC sensitizer; scaled so ellipticine positive control = 100%;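 active = mean normalized replicate activation at least 10% and every replicate at or above 10%; inconclusive = only one of the two criteria met; inactive = mean below 10% and not all replicates reach 10%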;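 note: 0% = median of on-plate neutral control wells and 100% = ellipticine 6 µM median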
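Material: XiGFP fibroblasts, SV40-immortalized. Buffer or medium: DMEM plus 5-aza-dC sensitizer. Compound: single concentration per compound, delivered by pin transfer. Times: 3 days compound exposure. Controls: ellipticine 6 µM.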
ABCB6 inh 2: inhibitors of human ABC transporter ABCB6; 360,000 tested, 0.19% active; Q9NP58; fluorescence ratio to DMSO, % at 10 µM; K562-ABCB6 porphyrin accumulation, flow cytometry, 1 h; stronger effect = lower value;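 active = fluorescence ratio to DMSO below 75%, the collection mean minus 3 SD; inconclusive = too few cells collected in the well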;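 note: signal is porphyrin accumulated inside mitochondria; 100% equals median channel fluorescence of DMSO control wells; lower ratio means ABCB6 inhibition with less porphyrin fluorescence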
Myeloid diff 2: myeloid differentiation induction | ER-HoxA9 myeloid progenitors, lysozyme-GFP differentiation, flow cytometry | calls only at 10 µM | 360,000 tested, 1% active | AID 624256;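 active = normalized GFP-positive differentiation at or above the plate's own cutoff, the solvent-only control mean plus 3 SD; inconclusive = no clear call, values can overlap the other calls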;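 note: cells exposed to compound for four days before flow analysis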
Myeloid diff: myeloid differentiation induction; shares compounds with Myeloid diff 2; 2,300 tested, 2% active; calls only; AID 651706; ER-HoxA9 myeloid progenitors, GFP/Mac1 double-positive flow;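 active = share of green or green-and-red cells above 9 and 9% in run 1 or 4 and 3% in run 2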
GFP autofluor: counter-screen for myeloid differentiation promoters: compound fluorescence | shares compounds with Myeloid diff 2 | ER-HoxA9 myeloid progenitors, no estrogen, GFP autofluorescence flow cytometry; vehicle wells 0%, positive control 100% | fluorescence response, % (concentration not given with the values) | 2,300 tested, 7.4% active;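 active = over 5% cells positive for green fluorescent reporter, or over 2% positive for both it and APC stain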;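 note: range taken on the double positive population between DMSO and positive control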
An asterisk follows results filed as active; i = inactive; ? = inconclusive; · = no result given; + = active, no number.

SMILES | XiGFP reactiv | ABCB6 inh 2 | Myeloid diff 2 | Myeloid diff | GFP autofluor
O=c1[nH]nc(Cc2ccccc2)c2ccccc12 | · | 98.0 | i | · | ·
CCC1=[N+](CC(=O)c2ccc(C)cc2)CCn2cccc21 | 0.0 | 101.0 | i | · | ·
Cc1ccc(Cn2c(=O)n(Cc3ccco3)c(=O)c3ccccc32)cc1 | · | 96.0 | i | i | 0.3
COc1ccc(NC(=O)c2cccnc2)c(OC)c1 | · | 96.0 | + | i | 0.4
CC(C)(C)C1CCC2(CC1)C(C#N)=C(SCC(=O)Nc1ccccc1)NC(=O)C2C#N (stereo not given) | · | 95.0 | i | · | ·
Cc1cc(C)cc(NC(=O)CCN2CCCC2)c1 | 0.0 | 94.0 | + | i | 0.0
COc1cc(CN2CCN(Cc3ccc4cc(F)ccc4n3)CC2CCO)cc(OC)c1 (stereo not given) | 0.4 | 142.0 | i | i | 0.0
CC1(C(=O)NS(=O)(=O)c2ccccc2C(F)(F)F)CCN1C(=O)CC1CCCCC1 (stereo not given) | -0.2 | 99.0 | i | · | ·
COc1cccc(C(=O)NC(=S)Nc2ccc3c4c(cccc24)CC3)c1 | · | 158.0 | + | i | 1.0
Cc1ccccc1C(=O)N/N=C/c1ccc([N+](=O)[O-])s1 | · | 104.0 | i | · | ·
COc1ccc(Cl)cc1NC(=S)N(Cc1ccccc1C)CC1CCC(C(=O)O)CC1 (stereo not given) | 0.1 | 105.0 | i | i | 0.7
C[C@@H]1CN([C@@H](C)CO)C(=O)c2cccc(NC(=O)C3CCOCC3)c2O[C@H]1CN(C)S(=O)(=O)c1cn(C)cn1 | 0.1 | · | · | · | ·
O=C(NC[C@@H]1[C@@H](c2ccccc2)[C@@H](CO)N1C(=O)Cc1ccncc1)C1CCC1 | 0.0 | · | · | · | ·
O=C(CCSc1nnc2scc(-c3ccccc3)n12)NCc1ccc2c(c1)OCO2 | · | 95.0 | i | i | 0.0
O=C(CN1CCCCC1)Nc1nnc(-c2ccc([N+](=O)[O-])cc2)s1 | · | 108.0 | i | i | 0.0
CCOc1ccc(OCc2ccc(C(=O)NN)o2)cc1 | 0.1 | 98.0 | + | i | 0.2
C[C@@H]1CCCCO[C@H](CN(C)Cc2ccc(C(=O)Nc3ccccc3N)cc2)[C@@H](C)CN([C@H](C)CO)C(=O)c2cc(N(C)C)ccc2O1 | 1.3 | · | · | · | ·
Cc1ccccc1NC(=O)CSc1nc(Nc2ccccc2)nc(N2CCOCC2)n1 | · | 91.0 | i | · | ·
COc1ccc(NC(=O)Nc2ccc3c(c2)C(=O)N([C@@H](C)CO)C[C@@H](C)[C@H](CN(C)C)O3)cc1 | -0.2 | · | · | · | ·
O=C(Nc1cccc2ccccc12)c1ccc([N+](=O)[O-])s1 | 0.0 | 99.0 | i | · | ·
Cc1cccc(-n2c(CNC(=O)COc3ccccc3)nnc2SCC(=O)Nc2nccs2)c1 | · | 96.0 | i | i | 5.4*
C[C@H]1CN([C@@H](C)CO)C(=O)c2cccc(N(C)C)c2O[C@@H]1CN(C)S(=O)(=O)c1ccc(Cl)cc1 | -1.4 | · | · | · | ·
O=C(NCCCN1CCOCC1)c1ccc(Sc2ccccc2Cl)c([N+](=O)[O-])c1 | 0.1 | 99.0 | i | · | ·
O=C1S/C(=C/c2ccc(N3CCOCC3)o2)C(=O)N1Cc1ccc(F)cc1 | · | 154.0 | i | i | 31.4*
NNC(=O)c1ccc(COc2ccc3ccccc3c2)o1 | -0.1 | 92.0 | + | i | 0.0
SMILES | XiGFP reactiv | ABCB6 inh 2 | Myeloid diff 2 | Myeloid diff | GFP autofluor
CNC[C@H]1Oc2ccc(N(C)C)cc2CC(=O)N(C)C[C@H]1C | 0.0 | · | · | · | ·
CCC(=O)Nc1c(C#N)c2nc3ccccc3nc2n1-c1ccc(C)cc1 | -0.2 | 101.0 | i | · | ·
COc1cccc2c1OC[C@@H](CO)[C@H]2N(C)C(=O)Nc1ccc(Cl)cc1Cl | · | 95.0 | i | i | 0.0
CCCCCC(=O)Nc1sc(C)c(C)c1C#N | 0.2 | 106.0 | i | i | 0.2
COc1ccc(NC(=O)CN(C)C(=O)CSc2nc3ccccc3s2)cc1 | 0.0 | 94.0 | i | i | 0.0
N#C/C(=C\c1ccc(O)cc1)c1nc2ccccc2o1 | 0.0 | 96.0 | i | · | ·
COc1ccc(C2C(Oc3ccccc3C)C(=O)N2Cc2ccc(F)cc2)cc1OC (stereo not given) | · | 96.0 | i | i | 0.0
